# Laboratory results taken from ChEMBL document CHEMBL4024758, “Structure-Based Design and Discovery of New M2 Receptor Agonists” (J Med Chem, 2017).
# Activity calls are given as the source filed them. No cut-off for these calls is given here.
# Columns and labels:
# [1] = biological target: Muscarinic acetylcholine receptor M3 (Homo sapiens, UniProt P20309); assay: Displacement of [3H]N-methyl-scopolamine bromide from human recombinant muscarinic M3 receptor expressed in HEK293T cell membranes after 1 hr by liquid scintillation counting method; type: cell-based, HEK-293T
# [2] = biological target: T1, Muscarinic acetylcholine receptor M1 (Homo sapiens, UniProt P11229); assay: Displacement of [3H]N-methyl-scopolamine bromide from human recombinant muscarinic M1 receptor expressed in HEK293T cell membranes after 1 hr by liquid scintillation counting method; type: cell-based, HEK-293T
# T1 sequence (P11229 whole entry): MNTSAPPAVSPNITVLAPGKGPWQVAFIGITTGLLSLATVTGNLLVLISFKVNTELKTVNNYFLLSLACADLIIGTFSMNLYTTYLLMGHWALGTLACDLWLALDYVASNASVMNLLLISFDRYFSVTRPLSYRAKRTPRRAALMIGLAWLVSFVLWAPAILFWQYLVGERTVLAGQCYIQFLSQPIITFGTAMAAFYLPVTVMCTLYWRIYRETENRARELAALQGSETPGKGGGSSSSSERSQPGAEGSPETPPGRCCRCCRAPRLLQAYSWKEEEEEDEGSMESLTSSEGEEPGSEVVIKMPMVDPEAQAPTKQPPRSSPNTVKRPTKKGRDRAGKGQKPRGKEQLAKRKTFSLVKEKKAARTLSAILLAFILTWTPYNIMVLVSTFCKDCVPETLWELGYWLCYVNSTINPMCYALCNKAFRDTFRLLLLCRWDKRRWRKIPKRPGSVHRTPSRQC
# [3] = biological target: T2, Muscarinic acetylcholine receptor M2 (Homo sapiens, UniProt P08172); assay: Displacement of [3H]N-methyl-scopolamine bromide from human recombinant muscarinic M2 receptor expressed in HEK293T cell membranes after 1 hr by liquid scintillation counting method; set-up: species or system HEK-293T
# T2 sequence (P08172 whole entry): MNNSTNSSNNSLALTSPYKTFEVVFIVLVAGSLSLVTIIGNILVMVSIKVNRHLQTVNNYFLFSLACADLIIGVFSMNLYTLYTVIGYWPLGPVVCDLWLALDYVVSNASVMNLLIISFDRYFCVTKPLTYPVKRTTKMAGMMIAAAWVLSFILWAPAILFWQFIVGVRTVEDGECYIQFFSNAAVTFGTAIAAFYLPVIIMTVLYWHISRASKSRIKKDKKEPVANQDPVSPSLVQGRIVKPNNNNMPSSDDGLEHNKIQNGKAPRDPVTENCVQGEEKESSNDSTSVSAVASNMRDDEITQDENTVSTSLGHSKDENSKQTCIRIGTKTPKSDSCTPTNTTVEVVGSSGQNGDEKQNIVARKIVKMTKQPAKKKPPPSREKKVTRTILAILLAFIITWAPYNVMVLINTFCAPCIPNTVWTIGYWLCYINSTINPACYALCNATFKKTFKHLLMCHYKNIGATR
# [4] = biological target: T3, Muscarinic acetylcholine receptor M2 (Homo sapiens) (UniProt P08172); assay: Agonist activity at human recombinant muscarinic M2 receptor co-expressed with Galphaqi5-HA in African green monkey COS7 cells assessed as IP accumulation after 2 hrs in presence of myo-[3H]inositol by liquid scintillation counting method relative to carbachol; type: functional
# T3 sequence (whole entry): T2 sequence (P08172 whole entry)
# [5] = biological target: Neuronal acetylcholine receptor; alpha4/beta2 (Homo sapiens, UniProt P17787+P43681); assay: Displacement of [3H]cytisine from alpha4beta2 nAChR expressed in human recombinant SH-SY5Y cell membranes after 120 mins
# [6] = biological target: T2, Muscarinic acetylcholine receptor M2; assay: Agonist activity at human recombinant muscarinic M2 receptor co-expressed with Galphaqi5-HA in African green monkey COS7 cells assessed as IP accumulation after 2 hrs in presence of myo-[3H]inositol by liquid scintillation counting method; type: functional
# [7] = biological target: T3, Muscarinic acetylcholine receptor M2 (Homo sapiens); assay: Agonist activity at human recombinant muscarinic M2 receptor co-expressed with Galphaqi5-HA in African green monkey COS7 cells assessed as IP accumulation at 100 uM after 2 hrs in presence of myo-[3H]inositol by liquid scintillation counting method relative to carbachol; type: functional
# [8] = biological target: T3, Muscarinic acetylcholine receptor M2 (Homo sapiens); assay: Agonist activity at Gi/o coupled recombinant human M2 mAChR expressed in CHO-FlpIn cells assessed as IP-one accumulation after 40 mins by HTRF assay; type: cell-based
# In short: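 Stably transfected CHO-FlpIn whole cells, 20000/well, grown overnight at 37 °C with 5% CO2. Cells were washed with PBS, then held 60 min at 37 °C in HEPES stimulation buffer with 50 mM LiCl, pH 7.4. ACh or test ligand was added and incubated 40 min.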
# Sequence of Muscarinic acetylcholine receptor M3 (P20309 whole entry): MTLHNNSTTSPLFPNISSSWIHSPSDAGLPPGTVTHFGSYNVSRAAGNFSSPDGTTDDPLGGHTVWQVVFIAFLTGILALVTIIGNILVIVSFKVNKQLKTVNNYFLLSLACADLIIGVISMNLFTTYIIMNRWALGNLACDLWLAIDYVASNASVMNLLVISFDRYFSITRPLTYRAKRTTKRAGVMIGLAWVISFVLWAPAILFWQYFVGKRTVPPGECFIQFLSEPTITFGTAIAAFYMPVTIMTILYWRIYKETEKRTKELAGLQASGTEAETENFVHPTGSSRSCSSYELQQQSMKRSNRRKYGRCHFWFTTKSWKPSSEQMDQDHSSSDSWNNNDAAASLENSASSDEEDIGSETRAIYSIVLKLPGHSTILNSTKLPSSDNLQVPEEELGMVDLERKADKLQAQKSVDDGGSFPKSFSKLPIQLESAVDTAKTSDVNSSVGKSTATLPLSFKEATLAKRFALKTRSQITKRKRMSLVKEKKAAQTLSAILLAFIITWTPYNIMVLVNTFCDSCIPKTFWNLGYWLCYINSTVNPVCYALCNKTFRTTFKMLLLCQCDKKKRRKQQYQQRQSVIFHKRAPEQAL
# Sequence of Neuronal acetylcholine receptor; alpha4/beta2 (P17787 whole entry): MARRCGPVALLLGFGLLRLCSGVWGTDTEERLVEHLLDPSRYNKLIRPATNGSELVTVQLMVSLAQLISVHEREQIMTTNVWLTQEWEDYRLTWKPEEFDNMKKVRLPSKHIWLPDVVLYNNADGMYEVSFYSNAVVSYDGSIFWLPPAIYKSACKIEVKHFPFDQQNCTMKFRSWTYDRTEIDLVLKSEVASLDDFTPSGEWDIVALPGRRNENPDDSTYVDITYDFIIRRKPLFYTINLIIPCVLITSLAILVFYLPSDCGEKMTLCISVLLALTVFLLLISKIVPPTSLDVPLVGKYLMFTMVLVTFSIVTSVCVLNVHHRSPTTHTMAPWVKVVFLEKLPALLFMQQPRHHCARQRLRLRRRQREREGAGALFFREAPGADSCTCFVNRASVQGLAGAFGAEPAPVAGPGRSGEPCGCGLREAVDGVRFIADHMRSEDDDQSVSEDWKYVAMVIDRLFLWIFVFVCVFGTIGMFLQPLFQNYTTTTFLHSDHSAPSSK
# Sequence of Neuronal acetylcholine receptor; alpha4/beta2 (P43681 whole entry): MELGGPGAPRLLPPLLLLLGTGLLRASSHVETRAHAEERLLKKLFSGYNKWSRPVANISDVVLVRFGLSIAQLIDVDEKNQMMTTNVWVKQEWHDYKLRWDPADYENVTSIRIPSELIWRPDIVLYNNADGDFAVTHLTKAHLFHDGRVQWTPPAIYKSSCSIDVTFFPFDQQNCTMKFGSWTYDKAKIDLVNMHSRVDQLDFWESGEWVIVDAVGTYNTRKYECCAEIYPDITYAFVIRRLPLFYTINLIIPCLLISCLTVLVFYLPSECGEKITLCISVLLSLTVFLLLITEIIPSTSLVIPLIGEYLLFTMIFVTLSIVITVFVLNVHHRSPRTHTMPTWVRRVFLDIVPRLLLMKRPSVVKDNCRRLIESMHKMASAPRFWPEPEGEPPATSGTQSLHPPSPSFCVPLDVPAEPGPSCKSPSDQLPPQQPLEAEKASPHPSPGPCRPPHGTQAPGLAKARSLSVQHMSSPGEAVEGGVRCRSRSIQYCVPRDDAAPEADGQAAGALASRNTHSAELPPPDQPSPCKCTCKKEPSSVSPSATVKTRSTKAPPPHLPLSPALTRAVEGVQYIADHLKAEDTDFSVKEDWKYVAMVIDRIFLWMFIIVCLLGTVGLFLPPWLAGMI
SMILES,Ki [1],Ki [2],Ki [3],Emax [4],Ki [5],EC50 [6],Emax [7],Activity [8]
COc1cccc2c1CC(C[N+](C)(C)C)CC2 (centres undefined),3.9 µM,1.8 µM,1.3 µM,–,–,–,–,–
c1cncc(COCC2CCNC2)c1 (centres undefined),36 µM,18 µM,11 µM,74%,0.2 µM,29 µM,–,–
c1csc(COC2CCNC2)n1 (centres undefined),4.1 µM,4.2 µM,6 µM,74%,–,9.9 µM,–,–
CNCCc1cccc(OC)c1,0.78 µM,0.74 µM,1 µM,-12%,–,8.2 µM,–,–
C[N+](C)(C)CCc1ccc2ccoc2c1,0.041 µM,0.023 µM,0.14 µM,-14%,–,0.22 µM,–,–
C[N+](C)(C)C1CCc2ccc3ccoc3c2C1 (centres undefined),0.69 µM,0.38 µM,0.79 µM,-8.3%,–,2.3 µM,–,–
COc1cccc2c1CC[N+](C)(C)C2,24 µM,14 µM,26 µM,–,–,–,–,–
COc1cccc2c1C[N+](C)(C)CC2,5.8 µM,17 µM,6.3 µM,–,–,–,–,–
COc1cccc(C#CC[N+](C)(C)C)c1,20 µM,20 µM,50 µM,–,–,–,–,–
COc1cccc(C(=O)C[N+](C)(C)C)c1,0.21 µM,0.17 µM,2.4 µM,–,–,–,< 10%,–
COc1cccc(/C=C/C[N+](C)(C)C)c1,21 µM,16 µM,22 µM,–,–,–,–,–
COc1ccccc1CC[N+](C)(C)C,4.7 µM,4.9 µM,5.7 µM,21%,–,9.1 µM,–,–
C[N+](C)(C)CC#CCOC1=NOCC1,0.55 µM,0.35 µM,0.0049 µM,125%,–,0.00028 µM,–,–
COc1ccccc1C[N+](C)(C)C,> 50 µM,26 µM,> 50 µM,51%,–,18 µM,–,–
C[N+](C)(C)C1CCc2cccc(O)c2C1 (centres undefined),16 µM,2.9 µM,4.2 µM,–,–,–,–,–
CC(=O)OCC[N+](C)(C)C,–,–,–,–,–,–,–,inactive
COc1cccc2c1CCC(C[N+](C)(C)C)C2 (centres undefined),25 µM,17 µM,14 µM,–,–,–,–,–

SMILES,Ki [1],Ki [2],Ki [3],Emax [4],Ki [5],EC50 [6],Emax [7],Activity [8]
COc1cccc(C(O)C[N+](C)(C)C)c1 (centres undefined),12 µM,13 µM,29 µM,–,–,–,< 10%,–
CN(C)C1CCc2cccc(O)c2C1 (centres undefined),28 µM,> 50 µM,> 50 µM,–,–,–,–,–
COc1cccc2c1CC([N+](C)(C)C)CC2 (centres undefined),2 µM,1 µM,0.93 µM,–,–,–,–,–
CCOc1cccc(CC[N+](C)(C)C)c1,43 µM,42 µM,27 µM,–,–,–,40%,–
COc1ccc(F)c(CC[N+](C)(C)C)c1,14 µM,7.1 µM,0.98 µM,44%,–,23 µM,–,–
CN1CCCC(OCc2cccnc2)C1 (centres undefined),42 µM,20 µM,46 µM,33%,–,50 µM,–,–
COc1cccc(C2CC2C[N+](C)(C)C)c1 (centres undefined),8.7 µM,7.3 µM,15 µM,–,–,–,–,–
C[N+](C)(C)CCCc1ccc2ccoc2c1,0.14 µM,0.063 µM,0.23 µM,12%,–,0.027 µM,–,–
COc1cccc2c1CCC([N+](C)(C)C)C2 (centres undefined),4 µM,2.5 µM,4.4 µM,–,–,–,–,–
C[N+](C)(C)CCc1cccc(OC(F)(F)F)c1,11 µM,7.8 µM,9.2 µM,–,–,–,< 10%,–
CN1CCC(COCc2cccnc2)C1 (centres undefined),75 µM,38 µM,39 µM,–,–,> 100 µM,38%,–
C[N+](C)(C)CCc1cccc(O)c1,13 µM,20 µM,14 µM,44%,–,10 µM,–,–
COc1cccc2c1CC(N(C)C)CC2 (centres undefined),0.83 µM,2 µM,1.2 µM,–,–,–,–,–
C[N+](C)(C)CCc1cccc(Cl)c1,5.8 µM,4.5 µM,4.8 µM,–,–,–,< 10%,–
c1cncc(COC2CCCNC2)c1 (centres undefined),10 µM,10 µM,17 µM,60%,0.0016 µM,13 µM,–,–
C[N+]1(C)CCC(OCc2nccs2)C1 (centres undefined),12 µM,6.1 µM,10 µM,28%,–,10 µM,–,–
